PAFAH1B2 inh: inhibitors of human PAFAH1B2. P68402. recombinant PAFAH1B2, FP-rhodamine activity probe, fluorescence polarization. inhibition, % at 3.39 µM. 340,000 compounds, 1.2% hits;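 active = inhibition above the mean of all tested compounds plus 3 SD, cut at about 24% in these data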;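 note: 0% = enzyme with DMSO and 100% = wells lacking PAFAH1B2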
pPAFAH inh: pPAFAH (human) enzyme inhibition | inhibition, % at 3.39 µM | recombinant pPAFAH, FP-rhodamine probe fluorescence polarization | Q13093 | 330,000 compounds, 1.5% hits;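 active = inhibition above the mean inhibition across the screen plus 3 SD, cut at about 25% in these data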;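 note: inhibitors block binding of the rhodamine activity-based probe so polarization drops; 0% = enzyme with DMSO and 100% = wells lacking pPAFAH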
Target sequence (Q13093 whole entry, looked up): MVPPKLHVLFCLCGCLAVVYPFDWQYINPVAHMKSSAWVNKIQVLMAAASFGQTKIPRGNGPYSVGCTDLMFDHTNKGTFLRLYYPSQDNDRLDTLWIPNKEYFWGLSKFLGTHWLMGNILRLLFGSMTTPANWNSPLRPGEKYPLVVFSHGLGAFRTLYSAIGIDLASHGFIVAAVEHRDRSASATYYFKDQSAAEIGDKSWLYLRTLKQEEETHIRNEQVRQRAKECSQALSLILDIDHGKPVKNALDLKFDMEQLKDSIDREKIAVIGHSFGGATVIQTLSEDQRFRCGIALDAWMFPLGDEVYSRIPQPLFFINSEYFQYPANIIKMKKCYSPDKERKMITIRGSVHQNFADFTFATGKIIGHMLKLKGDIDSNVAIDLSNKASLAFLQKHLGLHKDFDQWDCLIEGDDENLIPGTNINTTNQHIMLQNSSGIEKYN
PAFAH2 inh: inhibitors of human PAFAH2. recombinant PAFAH2, FP-rhodamine activity probe, fluorescence polarization. inhibition, % at 3.39 µM. 340,000 compounds, 0.99% hits. AID 492956;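 active = inhibition above the mean over all tested compounds plus 3 SD, cut at about 30% in these data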;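 note: inhibitors block probe labeling of enzyme so polarization drops; 0% = enzyme with DMSO and 100% = wells lacking PAFAH2 protein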
Apaf-1 inh: blocks human Apaf-1 apoptosome activity. O14727. 330,000 compounds, 0.71% hits. inhibition, % at 20 µM. reconstituted apoptosome caspase-3 activity, DEVD-Rh110 fluorescence; active = inhibition of at least 40% at 20 µM;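 note: plate controls were DMSO wells for no effect and DEVD-CHO caspase inhibitor wells for full effect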
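Assay system – apoptosome proteins · Medium – Hepes buffer, pH 7.5 · Also added – cytochrome c with DEVD-Rh110 · Timing – 30 min compound preincubation, 50 min activation, room temperature · Detection – Rh110 fluorescence, excitation 480 nm, emission 540 nm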
PAFAH1B3 FP inh: blocks human PAF acetylhydrolase 1B catalytic subunit 3. Q15102. recombinant PAFAH1B3, FP-rhodamine probe, fluorescence polarization. inhibition, % at 3.39 µM. 340,000 compounds, 0.28% hits;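 active = inhibition above the screen-wide average of all tested compounds plus 3 SD, cut at about 25% in these data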;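 note: 0% = enzyme with DMSO only and 100% = wells lacking PAFAH1B3 protein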
Target sequence (Q15102 whole entry, looked up): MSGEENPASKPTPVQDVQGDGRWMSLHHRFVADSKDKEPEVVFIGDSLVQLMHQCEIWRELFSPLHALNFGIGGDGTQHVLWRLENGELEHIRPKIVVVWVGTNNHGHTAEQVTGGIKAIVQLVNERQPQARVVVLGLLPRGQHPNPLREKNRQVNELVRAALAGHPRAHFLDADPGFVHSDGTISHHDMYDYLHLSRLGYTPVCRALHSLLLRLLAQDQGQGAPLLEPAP
PAFAH2 FP conf: PAFAH2 (human) inhibition, confirmed | shares compounds with PAFAH2 inh | recombinant PAFAH2, FP-rhodamine activity probe, fluorescence polarization | inhibition, % at 3.39 µM | 2,300 compounds, 65% hits;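 active = mean inhibition over three repeats above a set limit taken from the earlier primary screen, cut at about 30% in these data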;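 note: inhibitor blocks binding of rhodamine activity probe so polarization falls; 0% = enzyme with DMSO and 100% = wells lacking PAFAH2 protein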
The depositor's hits bear a star. An excerpt weighted towards active compounds, which were near 3.1% of everything screened.

What do the screens show for `CCN(C(=O)CSc1nnc(-c2cccc(F)c2)n1N)c1c(N)n(Cc2ccccc2)c(=O)[nH]c1=O`?
PAFAH1B2 inh: 6; PAFAH2 inh: 2; PAFAH1B3 FP inh: 8

Results for CCc1ccc(CN(C)Cc2nc(COc3ccccc3)no2)nc1 ?
PAFAH1B2 inh: 0; pPAFAH inh: 10; PAFAH2 inh: 30*; Apaf-1 inh: 2; PAFAH1B3 FP inh: 8; PAFAH2 FP conf: 13

What do the screens show for `COc1ccc(C(=O)NC(=S)NCc2cccnc2)cc1OC`?
PAFAH1B2 inh: 0; pPAFAH inh: -1; PAFAH2 inh: -8; Apaf-1 inh: 0; PAFAH1B3 FP inh: 2

What do the screens show for `O=C(COC(=O)c1ccc(Cl)nc1)Nc1ccc(Cl)cc1`?
PAFAH1B2 inh: 3; PAFAH2 inh: 36*; Apaf-1 inh: 8; PAFAH1B3 FP inh: 4; PAFAH2 FP conf: 33*

How did Nc1nc(N)nc(-c2ccc(Oc3ccccc3)cc2)n1 do in these assays?
PAFAH1B2 inh: 5; pPAFAH inh: 5; PAFAH2 inh: 2; Apaf-1 inh: -8; PAFAH1B3 FP inh: 4

Results for COc1cc2c(cc1OC)C(Cc1ccc(O)c(Oc3ccc(C[C@H]4c5cc(OC)c(OC)cc5CCN4C)cc3)c1)N(C)CC2 (stereo partly drawn) ?
pPAFAH inh: 0; Apaf-1 inh: 29

Results for O=C(NCCc1ccc(Cl)cc1)C1CC(=O)N(C2CCCC2)C1 (stereo not drawn) ?
PAFAH1B2 inh: 13; pPAFAH inh: 1; PAFAH2 inh: 104*; Apaf-1 inh: -5; PAFAH1B3 FP inh: 3; PAFAH2 FP conf: -4

How did Cc1cc(NC(=O)COC(=O)c2ccccc2S(=O)(=O)N(C)c2ccccc2)no1 do in these assays?
PAFAH1B2 inh: -1; pPAFAH inh: 2; PAFAH2 inh: 46*; Apaf-1 inh: -15; PAFAH1B3 FP inh: 2; PAFAH2 FP conf: 1

What do the screens show for `CC1Cc2ccccc2N1C(=O)COC(=O)c1ccc(N(C)C)cc1` (stereo not drawn)?
PAFAH1B2 inh: 5; pPAFAH inh: 1; PAFAH2 inh: 55*; Apaf-1 inh: 18; PAFAH1B3 FP inh: 6; PAFAH2 FP conf: 55*

Results for COc1cc(OC)cc(C(=O)OCC(=O)NC2CCCCCC2)c1 ?
PAFAH1B2 inh: 6; pPAFAH inh: 21; PAFAH2 inh: 61*; Apaf-1 inh: -5; PAFAH1B3 FP inh: 14; PAFAH2 FP conf: 59*

How did N=C1C(c2nc3ccccc3s2)=C(O)CN1Cc1ccccc1 do in these assays?
PAFAH1B2 inh: 0; pPAFAH inh: 4; PAFAH2 inh: 4; Apaf-1 inh: 6; PAFAH1B3 FP inh: 12

Results for Cc1ccc2nc(N(CCCN(C)C)C(=O)c3ccc4c(c3)CCCC4)sc2c1 ?
PAFAH1B2 inh: 2; pPAFAH inh: 2; PAFAH2 inh: -5; Apaf-1 inh: 17; PAFAH1B3 FP inh: 2

What do the screens show for `COc1cc2c(C#N)c(N3CCOCC3)nc(N)c2c(N)n1`?
PAFAH1B2 inh: 4; pPAFAH inh: 1; PAFAH2 inh: 4; Apaf-1 inh: 5; PAFAH1B3 FP inh: 8

Results for O=C(CN1C(=O)NC2(CCCC2)C1=O)OCCOc1ccc(Cl)cc1Cl ?
PAFAH1B2 inh: 4; pPAFAH inh: 4; PAFAH2 inh: 4; Apaf-1 inh: 9; PAFAH1B3 FP inh: 2

How did COC(=O)Nc1sc(C(=O)N(C)C)c(C)c1C(=O)OC do in these assays?
PAFAH1B2 inh: 3; pPAFAH inh: -4; PAFAH2 inh: -4; Apaf-1 inh: 9; PAFAH1B3 FP inh: 7

What do the screens show for `COc1cc2c(cc1OC)-c1cc(N3CCc4ccccc43)nc(=O)n1CC2`?
PAFAH1B2 inh: 3; pPAFAH inh: -1; PAFAH2 inh: 53*; Apaf-1 inh: 4; PAFAH1B3 FP inh: 2; PAFAH2 FP conf: 41*

What do the screens show for `Cc1c2ccccc2nc2ccccc12`?
PAFAH1B2 inh: 5; pPAFAH inh: 0; PAFAH2 inh: 3; Apaf-1 inh: 18; PAFAH1B3 FP inh: 3

What do the screens show for `CC1(OC(=O)CCc2ccccc2)C(=O)C=C2C=C(c3ccc(C#N)cc3)N(Cc3ccccc3)C=C2C1=O` (stereo not drawn)?
PAFAH1B2 inh: -7; pPAFAH inh: 15; PAFAH2 inh: 0; Apaf-1 inh: 13; PAFAH1B3 FP inh: -5

Results for O=c1cc(-c2ccccc2)nc2cc(-c3ccc(F)cc3)[nH]n12 ?
PAFAH1B2 inh: 20; pPAFAH inh: 8; PAFAH2 inh: 64*; Apaf-1 inh: 8; PAFAH1B3 FP inh: 10; PAFAH2 FP conf: 0

How did CC1CCN(CC(O)COc2ccc(-c3ccccc3)cc2)CC1 (stereo not drawn) do in these assays?
PAFAH1B2 inh: 7; pPAFAH inh: -1; PAFAH2 inh: -9; Apaf-1 inh: 14; PAFAH1B3 FP inh: 11

Results for CCOC(=O)c1c(NC(=O)C(NCCN(C)C)c2ccccc2)sc2c1CCCC2 (stereo not drawn) ?
PAFAH1B2 inh: 0; pPAFAH inh: 6; PAFAH2 inh: 11; Apaf-1 inh: 14; PAFAH1B3 FP inh: 2

How did O=C(NCC(c1cccs1)N1CCOCC1)c1ccccc1NS(=O)(=O)c1ccc(Cl)c([N+](=O)[O-])c1 (stereo not drawn) do in these assays?
PAFAH1B2 inh: 17; pPAFAH inh: -3; PAFAH2 inh: 43*; Apaf-1 inh: 13; PAFAH1B3 FP inh: 13; PAFAH2 FP conf: 81*

How did COc1cccc(OC)c1C(=O)OCC(=O)NCC(C)C do in these assays?
PAFAH1B2 inh: 8; pPAFAH inh: 3; PAFAH2 inh: 14; Apaf-1 inh: -16; PAFAH1B3 FP inh: 0

Results for Cc1sc2nc(C(C)(C)C)oc(=O)c2c1C ?
PAFAH1B2 inh: 5; pPAFAH inh: 9; PAFAH2 inh: 36*; Apaf-1 inh: -12; PAFAH1B3 FP inh: -7; PAFAH2 FP conf: 40*

Results for Cc1cc(C(=O)COC(=O)C2=COCCO2)c(C)n1-c1ccccc1 ?
PAFAH1B2 inh: 7; pPAFAH inh: 11; PAFAH2 inh: 13; Apaf-1 inh: 10; PAFAH1B3 FP inh: 11

How did O=C(NC(=S)NNC(=O)c1ccccc1O)c1cccs1 do in these assays?
PAFAH1B2 inh: 4; pPAFAH inh: 13; PAFAH2 inh: 45*; Apaf-1 inh: -2; PAFAH1B3 FP inh: 15; PAFAH2 FP conf: 36*

Results for C=CCC[C@H](Cc1ccc(F)cc1)C(=O)OC[C@@H](Cc1c[nH]c2ccccc12)NC(=O)[C@@H](CC=C)CC(=O)N[C@@H](CO)Cc1ccccc1 ?
PAFAH1B2 inh: 2; pPAFAH inh: 14; PAFAH2 inh: -3; Apaf-1 inh: 11; PAFAH1B3 FP inh: -8

Results for CC1CCc2sc(C(=O)OCC(=O)NCc3ccc(F)cc3)cc2C1 (stereo not drawn) ?
PAFAH1B2 inh: 0; pPAFAH inh: -1; PAFAH2 inh: 46*; Apaf-1 inh: 4; PAFAH1B3 FP inh: 9; PAFAH2 FP conf: 40*

What do the screens show for `COc1ccc(C(=O)OCC(=O)NC2CCCCCC2)cc1OC`?
PAFAH1B2 inh: -1; pPAFAH inh: 9; PAFAH2 inh: 93*; Apaf-1 inh: -39; PAFAH1B3 FP inh: -1; PAFAH2 FP conf: 83*
